Common to all, as to assay type: functional, cell-based
Test [1] has as its target T1, 5-hydroxytryptamine receptor 6 (Homo sapiens, UniProt P50406). In words: Antagonist activity at human recombinant 5HT6 receptor expressed in HEK293 cells assessed as inhibition of 5HT-induced cAMP accumulation at 10 uM pretreated for 10 mins before 5HT addition measured after 1 hr relative to control. In a few lines:
(§1)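 Cells kept at 37 °C under 5% CO2/95% air were suspended in PBS with 2 mM IBMX. They were pretreated with compound (or not) for 10 min, then stimulated with 5-HT for 30 min. HTRF cAMP detection used d2-labelled cAMP and cryptate-labelled anti-cAMP antibody, 1 h at room temperature. Read-out was excitation 314 nm, emission 668 and 620 nm. Results are percent inhibition versus untreated controls.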
A general note: cAMP levels reflect the balance of adenylyl cyclase and phosphodiesterase activity.

Test [2] addresses 5-hydroxytryptamine receptor 7 (Homo sapiens) (UniProt P34969). In words: Antagonist activity at human recombinant 5HT7 receptor expressed in HEK293 cells assessed as inhibition of 5HT-induced cAMP accumulation at 10 uM pretreated for 10 mins before 5HT addition measured after 1 hr relative to control. The procedure, abridged:
as §1

The target of test [3] is 5-hydroxytryptamine receptor 4 (Homo sapiens) (UniProt Q13639). In words: Antagonist activity at human recombinant 5HT4 receptor expressed in HEK293 cells assessed as inhibition of 5HT-induced cAMP accumulation at 10 uM pretreated for 10 mins before 5HT addition measured after 1 hr relative to control. The procedure, abridged:
as §1

The target of test [4] is T1, 5-hydroxytryptamine receptor 6. In words: Antagonist activity at human recombinant 5HT6 receptor expressed in HEK293 cells assessed as inhibition of 5HT-induced cAMP accumulation pretreated for 10 mins before 5HT addition measured after 1 hr. The procedure, abridged: as §1

T1 sequence (P50406 whole entry): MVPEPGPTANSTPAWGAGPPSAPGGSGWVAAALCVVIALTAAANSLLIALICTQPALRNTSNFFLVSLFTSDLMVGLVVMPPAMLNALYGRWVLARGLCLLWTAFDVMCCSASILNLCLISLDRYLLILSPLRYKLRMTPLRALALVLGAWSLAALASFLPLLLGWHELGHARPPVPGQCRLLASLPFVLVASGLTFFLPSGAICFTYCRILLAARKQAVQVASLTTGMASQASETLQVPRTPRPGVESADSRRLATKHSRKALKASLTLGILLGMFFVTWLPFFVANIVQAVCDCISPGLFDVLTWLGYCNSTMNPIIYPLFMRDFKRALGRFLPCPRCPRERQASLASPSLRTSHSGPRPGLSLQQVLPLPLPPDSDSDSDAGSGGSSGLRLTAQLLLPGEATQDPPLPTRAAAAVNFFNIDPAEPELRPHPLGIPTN
Sequence of 5-hydroxytryptamine receptor 4 (Homo sapiens) (Q13639 whole entry): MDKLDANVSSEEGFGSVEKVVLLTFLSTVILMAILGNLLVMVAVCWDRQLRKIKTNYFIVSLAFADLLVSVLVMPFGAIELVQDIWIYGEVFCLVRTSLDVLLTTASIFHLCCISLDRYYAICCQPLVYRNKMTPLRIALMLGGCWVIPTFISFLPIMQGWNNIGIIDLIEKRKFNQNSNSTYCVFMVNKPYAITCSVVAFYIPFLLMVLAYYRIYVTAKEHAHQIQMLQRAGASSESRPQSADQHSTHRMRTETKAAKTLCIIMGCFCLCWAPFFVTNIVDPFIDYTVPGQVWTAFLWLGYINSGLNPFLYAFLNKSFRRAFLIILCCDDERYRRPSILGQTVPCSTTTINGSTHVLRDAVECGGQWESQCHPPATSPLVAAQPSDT
Sequence of 5-hydroxytryptamine receptor 7 (Homo sapiens) (P34969 whole entry): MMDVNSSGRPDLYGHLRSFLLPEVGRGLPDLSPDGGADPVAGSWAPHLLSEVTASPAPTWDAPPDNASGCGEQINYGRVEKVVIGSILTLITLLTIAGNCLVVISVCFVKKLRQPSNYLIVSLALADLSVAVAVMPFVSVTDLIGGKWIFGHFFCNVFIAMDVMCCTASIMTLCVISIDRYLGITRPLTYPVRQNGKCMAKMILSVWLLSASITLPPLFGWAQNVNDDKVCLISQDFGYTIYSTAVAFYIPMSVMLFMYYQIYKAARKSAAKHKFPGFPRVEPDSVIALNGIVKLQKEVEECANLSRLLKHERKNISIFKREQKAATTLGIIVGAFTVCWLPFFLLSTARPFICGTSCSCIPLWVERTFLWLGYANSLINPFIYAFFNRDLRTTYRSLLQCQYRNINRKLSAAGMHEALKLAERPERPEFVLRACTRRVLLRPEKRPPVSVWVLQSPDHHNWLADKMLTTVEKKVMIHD

As to `CN1CCN(/N=C/c2c(-c3ccccc3)n(S(=O)(=O)c3ccc4ccccc4c3)c3ccccc23)CC1`, the inhibition (commonly the relative decrease from the control value, in per cent) in test [1] amounted to 39.6%.

For the molecule `Cc1c(C)c(S(=O)(=O)n2c(-c3ccccc3)c(/C=N/N3CCN(C)CC3)c3ccccc32)c(C)c2c1OC(C)(C)C2`, the inhibition in test [1] was determined as 22.4%.

Take `CCCCc1ccc(S(=O)(=O)n2c(-c3ccccc3)c(/C=N/N3CCN(C)CC3)c3ccccc32)cc1`: in test [1], the inhibition was determined as 14.3%.

In the case of `CN1CCN(/N=C/c2c(-c3ccccc3)n(S(=O)(=O)c3ccc(OC(F)(F)F)cc3)c3ccccc23)CC1`, the inhibition in test [1] was determined as 38.7%.

For the molecule `Cc1c(/C=N/N2CCN(C)CC2)c2ccccc2n1S(=O)(=O)c1ccc(-c2ccccc2)cc1`, the inhibition in test [1] stood at 15.1%.

With `CN1CCN(/N=C/c2c(-c3ccccc3)n(S(=O)(=O)c3cccc4ccccc34)c3ccccc23)CC1`, the inhibition in test [2] worked out at 5%; in test [3], 9.4%; in test [1], 54%. In addition, the IC50 (commonly the concentration at which inhibition is half-maximal) in test [4] was 6.6 µM.

For `COc1cc(C)c(Cl)cc1S(=O)(=O)n1c(-c2ccccc2)c(/C=N/N2CCN(C)CC2)c2ccccc21`, the inhibition in test [2] was 72.8%; in test [3], 13%; in test [1], 55.3%. Moreover, in test [4], the IC50 came out at 7.4 µM.

For `CCc1ccc2ccccc2c1S(=O)(=O)n1c(C)c(/C=N/N2CCN(C)CC2)c2ccccc21`, in test [1], the inhibition was found to be 12.2%.

`CN1CCN(/N=C/c2c(-c3ccccc3)n(S(=O)(=O)c3cn(C)cn3)c3ccccc23)CC1`: the values for the inhibition in test [2], in test [3] and in test [1] were 46.4%, 31.1% and 67.4%, respectively. In test [4], the IC50 is 3.6 µM.

For the molecule `Cc1c(/C=N/N2CCN(C)CC2)c2ccccc2n1S(=O)(=O)c1cccc2c(N(C)C)cccc12`, the inhibition in test [1] stood at 9.5%.

Consider `Cc1ccc(S(=O)(=O)n2c(C)c(/C=N/N3CCN(C)CC3)c3ccccc32)cc1`, for which the inhibition in test [1] is 49.1%.

Consider `CN1CCN(/N=C/c2c(-c3ccccc3)n(S(=O)(=O)c3ccccc3)c3ccccc23)CC1`, for which the inhibition amounted to 34.6% in test [2], 79.9% in test [3] and 83.5% in test [1]. Moreover, the IC50 in test [4] worked out at 1.8 µM.

For the molecule `COc1ccc(S(=O)(=O)n2c(-c3ccccc3)c(/C=N/N3CCN(C)CC3)c3ccccc32)cc1`, the inhibition in test [1] was 31.2%.

Take `CCCCN(CCCC)c1cccc2c(S(=O)(=O)n3c(C)c(/C=N/N4CCN(C)CC4)c4ccccc43)cccc12`: the inhibition in test [1] is 44.6%.

Turning to `COc1cc(C)c(Cl)cc1S(=O)(=O)n1c(C)c(/C=N/N2CCN(C)CC2)c2ccccc21`, the inhibition was 18.4% in test [2], 17.9% in test [3] and 88.6% in test [1]. Besides, the IC50 in test [4] is 2.4 µM.

Take `CN1CCN(/N=C/c2c(-c3ccccc3)n(S(=O)(=O)Cc3ccccc3)c3ccccc23)CC1`: the inhibition in test [1] amounted to 36.5%.

`CC(C)c1ccc(S(=O)(=O)n2c(-c3ccccc3)c(/C=N/N3CCN(C)CC3)c3ccccc32)cc1`: the inhibition in test [1] was found to be 35.4%.

Regarding `Cc1c(/C=N/N2CCN(C)CC2)c2ccccc2n1S(=O)(=O)c1ccc(/N=N/c2ccc(N(C)C)cc2)cc1`, in test [1], the inhibition amounted to 16.1%.

Turning to `CN1CCN(/N=C/c2c(-c3ccccc3)n(S(=O)(=O)c3ccc(I)cc3)c3ccccc23)CC1`, the inhibition in test [1] is 24.3%.

Consider `Cc1c(/C=N/N2CCN(C)CC2)c2ccccc2n1S(=O)(=O)c1ccc2ccccc2c1`, for which the inhibition in test [2] was 17.1%; in test [3], 92.2%; in test [1], 78.9%. Besides, the IC50 in test [4] turned out to be 2.04 µM.

For `CN1CCN(/N=C/c2c(-c3ccccc3)n(S(=O)(=O)c3cccc4c(N(C)C)cccc34)c3ccccc23)CC1`, the inhibition in test [2] was 42.2%; in test [3] it was 65%; in test [1] it was 85.3%. Also, the IC50 in test [4] amounted to 1.4 µM.

As to `COc1ccc(NS(=O)(=O)c2ccc(I)cc2)cc1N1CCN(C)CC1`, the inhibition in test [2] was found to be 5%; in test [3], 5.8%.

For `CC1CCN(CC[C@H]2CCCN2S(=O)(=O)c2cccc(O)c2)CC1`, the inhibition in test [2] is 104%.

Turning to `Cc1c(/C=N/N2CCN(C)CC2)c2ccccc2n1S(=O)(=O)c1ccc([N+](=O)[O-])cc1`, the inhibition in test [1] came out at 52.4%.

For `Cc1c(C)c(S(=O)(=O)n2c(-c3ccccc3)c(/C=N/N3CCN(C)CC3)c3ccccc32)c(C)c2c1OC(C)(C)CC2`, the inhibition in test [1] was determined as 20.6%.

Turning to `Cc1ccc(S(=O)(=O)n2c(-c3ccccc3)c(/C=N/N3CCN(C)CC3)c3ccccc32)cc1`, the inhibition in test [1] was determined as 33.2%.

As to `CN1CCN(/N=C/c2c(-c3ccccc3)n(S(=O)(=O)c3ccc(Cl)cc3)c3ccccc23)CC1`, the inhibition in test [1] came to 30.5%.

Consider `Cc1c(/C=N/N2CCN(C)CC2)c2ccccc2n1S(=O)(=O)c1ccc(Cl)c2nonc12`, for which, in test [1], the inhibition is 27.2%.

Regarding `CN1CCN(/N=C/c2c(-c3ccccc3)n(S(=O)(=O)c3ccc(F)cc3)c3ccccc23)CC1`, the inhibition worked out at 28.5% in test [2], 37.3% in test [3] and 74.2% in test [1]. Besides, in test [4], the IC50 stood at 2.9 µM.

In the case of `Cc1c(/C=N/N2CCN(C)CC2)c2ccccc2n1S(=O)(=O)c1ccc(I)cc1`, in test [1], the inhibition came out at 13.5%.

`CCCCN(CCCC)c1cccc2c(S(=O)(=O)n3c(-c4ccccc4)c(/C=N/N4CCN(C)CC4)c4ccccc43)cccc12`: the inhibition in test [1] is 21.8%.

In the case of `Cc1c(/C=N/N2CCN(C)CC2)c2ccccc2n1S(=O)(=O)c1ccc(-c2ccc(Cl)cc2)cc1`, the inhibition in test [1] was 0.1%.

As for `Cc1c(/C=N/N2CCN(C)CC2)c2ccccc2n1S(=O)(=O)c1ccc(F)cc1`, the inhibition in test [2] is 12.3%; in test [3] it was 83%; in test [1] it was 71.7%. For the same molecule, the IC50 in test [4] was found to be 4.74 µM.

These data come from ChEMBL document CHEMBL2413033, “Design and synthesis of novel series of 5-HT6 receptor ligands having indole, a central aromatic core and 1-amino-4 methyl piperazine as a positive ionizable group” (Bioorg Med Chem, 2013).
